This passage reports inhibition and fold change (FC) results from ChEMBL document CHEMBL5653631, “A Potent and Selective ULK1 Inhibitor Suppresses Autophagy and Sensitizes Cancer Cells to Nutrient Stress” (iScience, 2018).

The target in test [1] is Epithelial discoidin domain-containing receptor 1 (Homo sapiens) (UniProt Q08345). Kind of test: Inhibition of human recombinant DDR1 at 40 nM in presence of ATP by radiometric assay relative to control.
Test [2] deals with Ribosomal protein S6 kinase alpha-4 (Homo sapiens) (UniProt O75676). Briefly: Inhibition of human recombinant MSK2 at 40 nM in presence of ATP by radiometric assay relative to control.
Test [3] addresses Serine/threonine-protein kinase 38-like (Homo sapiens) (UniProt Q9Y2H1). Kind of test: Inhibition of human recombinant NDR2 at 40 nM related to control ULK1.
For test [4], the target named is 5'-AMP-activated protein kinase catalytic subunit alpha-2 (Homo sapiens) (UniProt P54646). Briefly: Inhibition of human recombinant AMPKa2 at 500 nM in presence of ATP by radiometric assay relative to control. In short, it runs like this:
(§1)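 Panel of 327 recombinant human kinases, each assayed in vitro by radiometric activity assay in duplicate at a single inhibitor concentration per compound, chosen with reference to its ULK1 inhibition. Activity remaining was expressed as percent of vehicle control, and percent inhibition was calculated as 100 minus percent activity remaining.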

In test [5] the target is Ephrin type-A receptor 7 (Homo sapiens) (UniProt Q15375). Briefly: Inhibition of human recombinant EphA7 at 500 nM in presence of ATP by radiometric assay relative to control.
The target of test [6] is Serine/threonine-protein kinase 25 (Homo sapiens) (UniProt O00506). Briefly: Inhibition of human recombinant YSK1 at 500 nM in presence of ATP by radiometric assay relative to control.
Test [7] deals with Proto-oncogene tyrosine-protein kinase receptor Ret (Homo sapiens) (UniProt P07949). Kind of test: Inhibition of human recombinant RET at 500 nM related to control ULK1.
Test [8] addresses T1, Serine/threonine-protein kinase Sgk3 (Homo sapiens) (UniProt Q96BR1).
T1 sequence (whole entry): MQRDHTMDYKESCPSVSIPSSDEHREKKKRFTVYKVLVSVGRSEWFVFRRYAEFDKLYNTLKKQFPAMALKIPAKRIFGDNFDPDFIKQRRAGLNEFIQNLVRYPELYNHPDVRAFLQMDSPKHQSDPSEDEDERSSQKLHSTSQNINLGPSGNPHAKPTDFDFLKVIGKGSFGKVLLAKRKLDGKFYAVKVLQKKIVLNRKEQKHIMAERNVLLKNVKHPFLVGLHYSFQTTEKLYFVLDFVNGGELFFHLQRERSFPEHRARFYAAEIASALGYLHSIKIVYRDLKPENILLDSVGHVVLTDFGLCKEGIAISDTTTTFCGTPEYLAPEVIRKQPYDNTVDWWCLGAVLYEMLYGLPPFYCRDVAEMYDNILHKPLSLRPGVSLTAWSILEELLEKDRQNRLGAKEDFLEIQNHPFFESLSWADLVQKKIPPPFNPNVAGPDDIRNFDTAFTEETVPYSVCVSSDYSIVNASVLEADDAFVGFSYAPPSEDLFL
Briefly: Inhibition of human recombinant SGK3 at 500 nM related to control ULK1.

The target in test [9] is T2, Aurora kinase A (Homo sapiens) (UniProt O14965).
T2 sequence (whole entry): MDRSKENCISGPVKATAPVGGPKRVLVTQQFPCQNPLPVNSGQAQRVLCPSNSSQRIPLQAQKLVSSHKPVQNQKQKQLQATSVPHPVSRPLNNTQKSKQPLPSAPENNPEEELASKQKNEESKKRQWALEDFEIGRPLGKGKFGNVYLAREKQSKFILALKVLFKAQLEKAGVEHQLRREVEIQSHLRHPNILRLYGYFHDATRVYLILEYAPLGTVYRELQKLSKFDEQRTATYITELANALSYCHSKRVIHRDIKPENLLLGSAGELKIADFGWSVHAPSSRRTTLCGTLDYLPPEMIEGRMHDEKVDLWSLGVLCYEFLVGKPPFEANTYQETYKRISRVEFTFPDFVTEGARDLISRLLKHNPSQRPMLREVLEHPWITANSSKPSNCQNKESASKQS
Briefly: Inhibition of human recombinant AurA at 15 nM in presence of ATP by radiometric assay relative to control. The procedure, abridged:
as §1

Test [10] deals with T3, Tyrosine-protein kinase ITK/TSK (Homo sapiens) (UniProt Q08881).
T3 sequence (whole entry): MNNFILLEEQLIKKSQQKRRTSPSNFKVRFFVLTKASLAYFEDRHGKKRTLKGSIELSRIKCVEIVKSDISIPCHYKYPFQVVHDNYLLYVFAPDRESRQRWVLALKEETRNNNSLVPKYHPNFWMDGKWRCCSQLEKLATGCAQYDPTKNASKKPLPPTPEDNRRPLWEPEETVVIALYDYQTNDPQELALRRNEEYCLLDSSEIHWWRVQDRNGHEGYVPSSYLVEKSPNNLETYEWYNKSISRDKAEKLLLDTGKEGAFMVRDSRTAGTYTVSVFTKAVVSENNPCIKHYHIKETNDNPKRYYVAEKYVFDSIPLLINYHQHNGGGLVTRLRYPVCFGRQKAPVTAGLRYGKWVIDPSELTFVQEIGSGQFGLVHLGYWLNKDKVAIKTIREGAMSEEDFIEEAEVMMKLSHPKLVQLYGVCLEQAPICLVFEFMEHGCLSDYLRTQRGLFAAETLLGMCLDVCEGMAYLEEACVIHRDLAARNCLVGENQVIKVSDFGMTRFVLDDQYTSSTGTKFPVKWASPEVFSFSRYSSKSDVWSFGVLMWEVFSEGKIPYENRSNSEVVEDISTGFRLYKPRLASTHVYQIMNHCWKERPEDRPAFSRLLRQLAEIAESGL
Kind of test: Inhibition of human recombinant ITK at 15 nM related to control ULK1.

For test [11], the target named is Leukocyte tyrosine kinase receptor (Homo sapiens) (UniProt P29376). Briefly: Inhibition of human recombinant LTK at 15 nM related to control ULK1.
Test [12] deals with Cyclin-dependent kinase 18 (Homo sapiens) (UniProt Q07002). Kind of test: Inhibition of human recombinant PCTAIRE3 at 15 nM related to control ULK1.
Test [13] concerns the target T4, cAMP-dependent protein kinase catalytic subunit PRKX (Homo sapiens) (UniProt P51817).
T4 sequence (whole entry): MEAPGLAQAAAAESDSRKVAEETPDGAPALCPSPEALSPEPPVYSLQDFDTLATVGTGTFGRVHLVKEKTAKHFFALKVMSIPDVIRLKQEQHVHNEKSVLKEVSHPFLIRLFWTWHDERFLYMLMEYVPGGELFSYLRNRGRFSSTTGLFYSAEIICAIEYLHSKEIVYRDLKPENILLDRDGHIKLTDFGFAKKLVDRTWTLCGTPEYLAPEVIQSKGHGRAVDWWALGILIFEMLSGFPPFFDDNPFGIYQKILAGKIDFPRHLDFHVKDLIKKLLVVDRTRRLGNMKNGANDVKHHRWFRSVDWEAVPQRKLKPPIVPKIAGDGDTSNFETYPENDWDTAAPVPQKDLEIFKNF
Kind of test: Inhibition of human recombinant PRKX at 15 nM related to control ULK1.

Test [14] addresses SRSF protein kinase 1 (Homo sapiens) (UniProt Q96SB4). Briefly: Inhibition of human recombinant SRPK1 at 15 nM related to control ULK1.

Chain of Serine/threonine-protein kinase 38-like (Homo sapiens) (Q9Y2H1 2-464 limits assumed): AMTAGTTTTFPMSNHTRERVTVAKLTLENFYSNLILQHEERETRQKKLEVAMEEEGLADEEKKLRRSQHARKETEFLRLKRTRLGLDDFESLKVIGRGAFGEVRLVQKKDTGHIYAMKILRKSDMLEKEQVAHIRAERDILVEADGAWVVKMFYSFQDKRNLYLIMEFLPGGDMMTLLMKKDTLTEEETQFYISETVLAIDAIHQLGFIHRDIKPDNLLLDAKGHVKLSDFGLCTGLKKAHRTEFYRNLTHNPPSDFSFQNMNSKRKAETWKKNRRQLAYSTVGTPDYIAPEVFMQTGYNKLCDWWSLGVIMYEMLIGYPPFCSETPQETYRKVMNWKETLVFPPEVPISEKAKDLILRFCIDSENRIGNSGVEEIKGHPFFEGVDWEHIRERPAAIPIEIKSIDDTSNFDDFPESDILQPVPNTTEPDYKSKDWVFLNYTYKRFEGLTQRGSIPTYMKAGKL
Chain of Epithelial discoidin domain-containing receptor 1 (Homo sapiens) (Q08345 whole entry, the tested form may be a part): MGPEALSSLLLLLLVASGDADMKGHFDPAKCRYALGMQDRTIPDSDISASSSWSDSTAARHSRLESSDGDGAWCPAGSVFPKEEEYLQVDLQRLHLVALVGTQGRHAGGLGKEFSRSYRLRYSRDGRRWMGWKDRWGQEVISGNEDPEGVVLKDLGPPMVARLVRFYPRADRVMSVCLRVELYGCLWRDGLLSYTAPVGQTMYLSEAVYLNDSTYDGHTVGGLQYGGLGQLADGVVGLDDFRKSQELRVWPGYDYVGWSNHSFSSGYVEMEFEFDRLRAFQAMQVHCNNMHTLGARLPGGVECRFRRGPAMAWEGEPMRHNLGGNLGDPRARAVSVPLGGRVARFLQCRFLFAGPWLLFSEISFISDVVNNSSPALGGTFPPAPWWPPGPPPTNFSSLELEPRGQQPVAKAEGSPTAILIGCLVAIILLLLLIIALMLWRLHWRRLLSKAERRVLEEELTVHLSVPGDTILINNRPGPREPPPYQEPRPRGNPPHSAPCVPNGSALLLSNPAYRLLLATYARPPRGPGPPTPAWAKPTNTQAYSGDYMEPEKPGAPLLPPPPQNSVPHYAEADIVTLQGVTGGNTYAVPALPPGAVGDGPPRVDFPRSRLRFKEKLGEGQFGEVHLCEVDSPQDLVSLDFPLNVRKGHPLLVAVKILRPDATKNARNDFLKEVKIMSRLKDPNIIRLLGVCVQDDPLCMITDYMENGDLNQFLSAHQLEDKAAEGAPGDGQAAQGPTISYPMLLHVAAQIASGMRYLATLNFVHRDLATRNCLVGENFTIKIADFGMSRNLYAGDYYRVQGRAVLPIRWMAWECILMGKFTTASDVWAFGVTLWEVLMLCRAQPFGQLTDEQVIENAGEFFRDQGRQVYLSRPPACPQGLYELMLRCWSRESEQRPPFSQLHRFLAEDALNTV
Chain of 5'-AMP-activated protein kinase catalytic subunit alpha-2 (Homo sapiens) (P54646 whole entry, looked up): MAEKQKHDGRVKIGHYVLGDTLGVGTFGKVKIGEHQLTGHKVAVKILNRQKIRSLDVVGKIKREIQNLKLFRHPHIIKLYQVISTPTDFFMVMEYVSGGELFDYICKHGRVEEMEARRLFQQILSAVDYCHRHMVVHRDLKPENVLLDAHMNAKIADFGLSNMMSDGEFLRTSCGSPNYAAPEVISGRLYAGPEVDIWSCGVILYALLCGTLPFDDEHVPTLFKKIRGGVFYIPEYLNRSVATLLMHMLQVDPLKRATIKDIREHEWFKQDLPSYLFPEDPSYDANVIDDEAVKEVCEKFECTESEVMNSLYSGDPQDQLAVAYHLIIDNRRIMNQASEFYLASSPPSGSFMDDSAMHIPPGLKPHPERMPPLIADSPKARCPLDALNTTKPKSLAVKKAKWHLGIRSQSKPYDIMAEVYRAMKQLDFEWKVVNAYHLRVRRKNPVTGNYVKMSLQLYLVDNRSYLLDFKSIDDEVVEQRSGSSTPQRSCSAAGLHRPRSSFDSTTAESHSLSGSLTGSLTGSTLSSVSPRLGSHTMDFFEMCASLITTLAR
Chain of Serine/threonine-protein kinase 25 (Homo sapiens) (O00506 whole entry, looked up): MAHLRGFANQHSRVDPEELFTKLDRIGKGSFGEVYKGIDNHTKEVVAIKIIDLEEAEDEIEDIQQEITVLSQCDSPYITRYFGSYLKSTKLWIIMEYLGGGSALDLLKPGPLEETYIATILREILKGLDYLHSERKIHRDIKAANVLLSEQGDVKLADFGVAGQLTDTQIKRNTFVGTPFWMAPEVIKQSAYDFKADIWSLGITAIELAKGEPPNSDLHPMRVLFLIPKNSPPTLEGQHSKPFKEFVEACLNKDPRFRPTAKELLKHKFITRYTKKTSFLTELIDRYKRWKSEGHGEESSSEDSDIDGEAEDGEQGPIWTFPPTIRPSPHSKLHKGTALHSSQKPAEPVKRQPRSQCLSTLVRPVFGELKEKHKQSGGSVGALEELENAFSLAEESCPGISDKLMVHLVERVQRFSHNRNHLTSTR
Chain of Proto-oncogene tyrosine-protein kinase receptor Ret (Homo sapiens) (P07949 whole entry): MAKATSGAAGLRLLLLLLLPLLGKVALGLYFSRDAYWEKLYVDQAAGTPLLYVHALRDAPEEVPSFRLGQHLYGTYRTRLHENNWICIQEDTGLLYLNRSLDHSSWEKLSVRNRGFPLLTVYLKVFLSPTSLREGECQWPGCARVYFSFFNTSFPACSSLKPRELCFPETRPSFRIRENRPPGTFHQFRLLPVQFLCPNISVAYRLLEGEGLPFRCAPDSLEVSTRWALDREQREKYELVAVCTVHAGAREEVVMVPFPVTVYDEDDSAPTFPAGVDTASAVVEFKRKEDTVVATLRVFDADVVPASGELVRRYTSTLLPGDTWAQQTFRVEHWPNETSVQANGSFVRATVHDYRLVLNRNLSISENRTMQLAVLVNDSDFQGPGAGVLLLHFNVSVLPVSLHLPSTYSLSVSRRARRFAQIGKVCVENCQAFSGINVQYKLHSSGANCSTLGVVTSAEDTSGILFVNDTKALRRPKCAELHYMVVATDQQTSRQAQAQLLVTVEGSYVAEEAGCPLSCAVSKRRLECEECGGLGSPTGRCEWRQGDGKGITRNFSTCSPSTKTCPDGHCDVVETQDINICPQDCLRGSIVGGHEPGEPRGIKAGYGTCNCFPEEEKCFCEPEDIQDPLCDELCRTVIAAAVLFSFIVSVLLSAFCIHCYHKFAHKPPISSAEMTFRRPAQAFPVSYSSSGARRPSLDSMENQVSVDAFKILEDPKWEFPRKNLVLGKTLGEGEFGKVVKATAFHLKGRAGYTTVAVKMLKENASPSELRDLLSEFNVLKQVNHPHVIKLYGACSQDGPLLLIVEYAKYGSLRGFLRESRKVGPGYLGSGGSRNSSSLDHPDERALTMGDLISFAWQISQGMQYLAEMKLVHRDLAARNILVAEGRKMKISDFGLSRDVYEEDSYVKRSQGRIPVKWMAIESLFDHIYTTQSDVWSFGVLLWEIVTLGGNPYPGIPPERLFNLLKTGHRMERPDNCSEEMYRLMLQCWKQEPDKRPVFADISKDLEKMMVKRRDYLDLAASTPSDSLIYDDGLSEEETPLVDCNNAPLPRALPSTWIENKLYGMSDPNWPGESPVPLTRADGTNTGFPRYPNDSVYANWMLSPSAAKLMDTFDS
Chain of SRSF protein kinase 1 (Homo sapiens) (Q96SB4 whole entry): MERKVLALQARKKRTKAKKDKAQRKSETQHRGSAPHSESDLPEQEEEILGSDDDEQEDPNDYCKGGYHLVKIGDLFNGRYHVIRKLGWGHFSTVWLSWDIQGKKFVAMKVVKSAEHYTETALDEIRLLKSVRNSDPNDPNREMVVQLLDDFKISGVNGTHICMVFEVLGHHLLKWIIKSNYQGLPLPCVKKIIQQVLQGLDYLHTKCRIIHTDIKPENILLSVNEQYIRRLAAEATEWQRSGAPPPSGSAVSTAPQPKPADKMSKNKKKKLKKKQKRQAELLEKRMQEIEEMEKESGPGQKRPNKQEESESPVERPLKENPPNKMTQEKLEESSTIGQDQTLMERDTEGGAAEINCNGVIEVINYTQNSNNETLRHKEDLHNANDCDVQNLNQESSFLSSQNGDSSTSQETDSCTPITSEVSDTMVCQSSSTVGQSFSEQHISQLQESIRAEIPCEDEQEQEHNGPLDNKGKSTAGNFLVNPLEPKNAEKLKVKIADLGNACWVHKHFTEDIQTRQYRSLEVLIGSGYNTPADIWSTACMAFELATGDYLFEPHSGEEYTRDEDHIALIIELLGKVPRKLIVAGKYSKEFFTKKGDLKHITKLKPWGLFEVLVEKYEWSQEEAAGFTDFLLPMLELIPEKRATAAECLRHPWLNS
Chain of Leukocyte tyrosine kinase receptor (Homo sapiens) (P29376 whole entry): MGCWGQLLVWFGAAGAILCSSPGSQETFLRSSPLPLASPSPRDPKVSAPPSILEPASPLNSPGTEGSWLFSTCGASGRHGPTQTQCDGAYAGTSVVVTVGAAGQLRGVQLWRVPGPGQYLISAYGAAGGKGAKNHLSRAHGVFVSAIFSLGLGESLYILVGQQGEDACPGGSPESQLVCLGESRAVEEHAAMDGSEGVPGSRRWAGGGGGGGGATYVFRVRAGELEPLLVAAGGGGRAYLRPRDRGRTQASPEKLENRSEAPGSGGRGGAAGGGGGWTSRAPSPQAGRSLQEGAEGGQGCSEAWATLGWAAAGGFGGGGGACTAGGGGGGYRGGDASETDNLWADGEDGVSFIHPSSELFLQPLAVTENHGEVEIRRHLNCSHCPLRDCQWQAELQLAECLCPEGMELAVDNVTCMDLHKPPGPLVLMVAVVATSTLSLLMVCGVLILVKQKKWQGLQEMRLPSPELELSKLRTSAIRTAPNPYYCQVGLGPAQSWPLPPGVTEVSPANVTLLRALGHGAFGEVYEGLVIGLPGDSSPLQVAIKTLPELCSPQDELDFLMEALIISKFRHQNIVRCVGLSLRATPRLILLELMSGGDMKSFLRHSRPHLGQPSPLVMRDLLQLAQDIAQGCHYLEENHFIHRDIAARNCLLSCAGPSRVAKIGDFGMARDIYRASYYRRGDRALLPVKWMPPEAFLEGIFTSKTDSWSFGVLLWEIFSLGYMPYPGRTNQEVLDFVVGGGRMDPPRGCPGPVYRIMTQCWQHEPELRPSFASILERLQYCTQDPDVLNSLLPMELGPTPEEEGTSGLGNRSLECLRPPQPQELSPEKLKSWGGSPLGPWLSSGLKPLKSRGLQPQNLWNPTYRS

On to `O=C(N[C@@H](C1CC1)C(F)(F)F)c1cc(-c2cnn3cc(-c4ccc(F)cc4)cnc23)cs1`, for which the inhibition in test [1] was found to be 18%; in test [2], 0%. The fold change (FC) in [3] came out at 0.
As to `CNC(=O)c1ccccc1Oc1nc(Nc2cc(OC)c(OC)c(OC)c2)ncc1Br`, the inhibition in test [4] worked out at 57%; in test [5] it was 0%; in [6] it was 12%. Moreover, the figures for the fold change (FC) in [7] and in test [8] were 0.04 and 0.01, respectively.
With `CC(C)[C@H](NC(=O)c1cc(-c2cnn3cc(-c4ccc(OCCN5CCCCC5)cc4)cnc23)cs1)C(F)(F)F`, the inhibition in test [9] stood at 13%. In addition, the fold change (FC) in test [10] worked out at 0.05; in test [11], 0; in test [12], 0.76; in [13], 0.18; in test [14] it was 0.
